This note sets out measurements from ChEMBL document CHEMBL1152654, “Development of a highly water-soluble peptide-based human neutrophil elastase inhibitor; AE-3763 for treatment of acute organ injury” (Bioorg Med Chem, 2009).

Active and inactive are the calls of the source. The calls are words filed in the database; no cut-off is given here.

Data set [1] relates to Hamster. Briefly: Inhibition of human neutrophil elastase-induced lung hemorrhage in hamster at 10 mg/kg/hr, iv administered as infusion. The data set is classed as functional. The conditions noted are these: Cricetinae. Put shortly:
(§1)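 Hamster lung hemorrhage induced by HNE instillation, with compound delivered by iv infusion over more than 70 min. BALF collected 1 h after HNE and centrifuged; supernatant absorbance at 414 nm used as hemorrhage measure; % inhibition reported.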

Data set [2] deals with Hamster. Briefly: Inhibition of human neutrophil elastase-induced lung hemorrhage in hamster at 3 mg/kg/hr, iv administered as infusion. It is filed as functional. The conditions noted are these: Cricetinae. Put shortly: as §1
Data set [3] relates to Hamster. Nature of the data set: Inhibition of human neutrophil elastase-induced lung hemorrhage in hamster at 1 mg/kg/hr, iv administered as infusion. The data set is classed as functional. The conditions noted are these: Cricetinae. Put shortly: as §1
For data set [4], the system named is Hamster. Briefly: Inhibition of human neutrophil elastase-induced lung hemorrhage in hamster at 10 mg/kg, iv administered as bolus dose. It is filed as functional. Particulars: Cricetinae. Put shortly:
(§2)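 Hamster lung hemorrhage induced by HNE instillation; compound given as iv bolus. One hour after HNE, BALF collected and centrifuged; supernatant absorbance at 414 nm taken as hemorrhage; % inhibition reported.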

Data set [5] deals with Hamster. Briefly: Inhibition of human neutrophil elastase-induced lung hemorrhage in hamster at 3 mg/kg, iv administered as bolus dose. The data set is classed as functional. The conditions noted are these: Cricetinae. Put shortly:
as §2

Data set [6] concerns Hamster. Nature of the data set: Inhibition of human neutrophil elastase-induced lung hemorrhage in hamster at 30 mg/kg, iv administered as bolus dose. It is filed as functional. Particulars: Cricetinae. Put shortly:
as §2

In data set [7] the test system is Hamster. Nature of the data set: Inhibition of human neutrophil elastase-induced lung hemorrhage in iv dosed hamster administered as bolus dose. The conditions noted are these: Cricetinae. It is filed as functional. Put shortly: as §2
Data set [8] concerns Hamster. Nature of the data set: Inhibition of human neutrophil elastase-induced lung hemorrhage in iv dosed hamster administered as infusion. The data set is classed as functional, Cricetinae. Put shortly: as §1
Data set [9] can be described thus: Aqueous solubility in water. The data set is classed as physicochemical.
In data set [10] the test system is Hamster. Briefly: Antiinflammatory activity in iv dosed hamster assessed as inhibition of LPS-induced lung edema. The data set is classed as functional, Cricetinae. Put shortly:
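Hamsters given LPS intratracheally; jugular-vein infusion started immediately after LPS and continued up to 6 h. Whole-lung wet weight measured at 6 h after LPS and corrected for each animal's body weight.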

In data set [11] the test system is Mus musculus. Briefly: Toxicity in mouse assessed as overt effects up to 300 mg/kg, iv. The data set is classed as organism-based. Also noted: dose 300 mg/kg, route intravenous. The conditions noted are these: in vivo.
The species entered for data set [12] is Mus musculus. The conditions noted are these: C3H/HeN, 10 to 100 mg/kg.

On to `CC(C)[C@H](NC(=O)[C@@H]1CCCN1C(=O)[C@@H](NC(=O)Cn1ccc(=O)n(CC(=O)O)c1=O)C(C)C)C(=O)C(=O)NCc1ccccc1`, for which the inhibition in vivo at 10 mg/kg/hr in [1] came to 90%. Besides, in data set [2], the inhibition in vivo at 3 mg/kg/hr came out at 78%. Moreover, the inhibition in vivo at 1 mg/kg/hr in data set [3] was found to be 32%.

For `CC(C)[C@H](NC(=O)[C@@H]1CCCN1C(=O)[C@@H](NC(=O)CN1CCN(CC(=O)O)C(=O)C1=O)C(C)C)C(=O)c1nc2ccccc2o1`, the inhibition in vivo at 10 mg/kg in data set [4] is 88%. Besides, in data set [5], the inhibition in vivo at 3 mg/kg turned out to be 57%. Moreover, in data set [1], the inhibition in vivo at 10 mg/kg/hr stood at 95%. Further, the inhibition in vivo at 3 mg/kg/hr in data set [2] was 76%. Further, in data set [3], the inhibition in vivo at 1 mg/kg/hr worked out at 41%.

Regarding `CC(C)[C@H](NC(=O)[C@@H]1CCCN1C(=O)[C@@H](NC(=O)CN1C(=O)N(CC(=O)O)C(C)(C)C1=O)C(C)C)C(=O)c1nc2ccccc2o1`, in data set [4], the inhibition in vivo at 10 mg/kg came out at 59%. Moreover, the inhibition in vivo at 3 mg/kg in data set [5] was determined as 20%.

As to `CC(C)[C@H](NC(=O)[C@@H]1CCCN1C(=O)[C@@H](NC(=O)CN1CC(=O)N(CC(=O)O)C1=O)C(C)C)C(=O)c1nc2ccccc2o1`, the inhibition in vivo at 30 mg/kg in data set [6] was found to be 91%. The inhibition in vivo at 10 mg/kg in [4] was 67%. In addition, the inhibition in vivo at 3 mg/kg in data set [5] came out at 32%. The inhibition in vivo at 10 mg/kg/hr in data set [1] came to 78%. In addition, the inhibition in vivo at 3 mg/kg/hr in data set [2] was 44%. The inhibition in vivo at 1 mg/kg/hr in data set [3] was -7%.

As to `CC(C)[C@H](NC(=O)[C@@H]1CCCN1C(=O)[C@@H](NC(=O)Cn1ncc(=O)n(CC(=O)O)c1=O)C(C)C)C(=O)c1nc2ccccc2o1`, the inhibition in vivo at 10 mg/kg in data set [4] is 33%. Also, in data set [5], the inhibition in vivo at 3 mg/kg amounted to 14%.

With `CC(C)[C@H](NC(=O)[C@@H]1CCCN1C(=O)[C@@H](NC(=O)CN1CCN(CC(=O)O)CC1)C(C)C)C(=O)c1nc2ccccc2o1`, the inhibition in vivo at 10 mg/kg in data set [4] came out at 70%. The inhibition in vivo at 3 mg/kg in [5] was 44%. Besides, in data set [1], the inhibition in vivo at 10 mg/kg/hr was determined as 87%. The inhibition in vivo at 3 mg/kg/hr in [2] was determined as 48%. In addition, the inhibition in vivo at 1 mg/kg/hr in [3] was found to be 34%.

Consider `CC(C)[C@H](NC(=O)[C@@H]1CCCN1C(=O)[C@@H](NC(=O)COc1ccc(OCC(=O)O)cc1)C(C)C)C(=O)c1nc2ccccc2o1`, for which the inhibition in vivo at 30 mg/kg in data set [6] was 56%. The inhibition in vivo at 10 mg/kg in [4] was 38%.

In the case of `COC(=O)C(=O)[C@@H](NC(=O)[C@@H]1CCCN1C(=O)[C@@H](NC(=O)Cn1ccc(=O)n(CC(=O)O)c1=O)C(C)C)C(C)C`, the inhibition in vivo at 10 mg/kg/hr in data set [1] was found to be 94%. Also, the inhibition in vivo at 3 mg/kg/hr in data set [2] came out at 43%. Besides, the inhibition in vivo at 1 mg/kg/hr in data set [3] was determined as 32%.

Take `CC(C)[C@H](NC(=O)[C@@H]1CCCN1C(=O)[C@@H](NC(=O)CN1CCN(CC(=O)O)C(=O)C1=O)C(C)C)C(=O)C(=O)NCc1ccccc1`: the inhibition in vivo at 10 mg/kg/hr in [1] was 89%. Besides, the inhibition in vivo at 3 mg/kg/hr in data set [2] was found to be 47%. Further, the inhibition in vivo at 1 mg/kg/hr in [3] is 31%.

Turning to `CC(C)[C@H](NC(=O)[C@@H]1CCCN1C(=O)[C@@H](NC(=O)Cn1ccc(=O)n(CC(=O)O)c1=O)C(C)C)C(=O)c1nc2ccccc2o1`, the inhibition in vivo at 30 mg/kg in [6] worked out at 97%. For the same compound, the inhibition in vivo at 10 mg/kg in [4] worked out at 66%. For the same compound, the inhibition in vivo at 3 mg/kg in data set [5] is 24%. Also, in [1], the inhibition in vivo at 10 mg/kg/hr came to 93%. Further, in data set [2], the inhibition in vivo at 3 mg/kg/hr was determined as 62%. For the same compound, the inhibition in vivo at 1 mg/kg/hr in [3] came out at 50%.

Regarding `Cc1cn(CC(=O)N[C@H](C(=O)N2CCC[C@H]2C(=O)N[C@H](C(=O)c2nc3ccccc3o2)C(C)C)C(C)C)c(=O)n(CC(=O)O)c1=O`, in data set [6], the inhibition in vivo at 30 mg/kg was determined as 92%. The inhibition in vivo at 10 mg/kg in [4] came to 70%. In data set [5], the inhibition in vivo at 3 mg/kg worked out at 39%. Moreover, the inhibition in vivo at 10 mg/kg/hr in data set [1] amounted to 56%. In addition, the inhibition in vivo at 3 mg/kg/hr in data set [2] worked out at 38%. For the same compound, the inhibition in vivo at 1 mg/kg/hr in [3] is 33%.

With `CC(C)[C@H](NC(=O)Cn1ccc(=O)n(CC(=O)O)c1=O)C(=O)N1CCC[C@H]1C(=O)N[C@H](C(=O)C(F)(F)F)C(C)C` (mixture of isomers), the inhibition in vivo at 10 mg/kg/hr in data set [1] worked out at 79%. In data set [2], the inhibition in vivo at 3 mg/kg/hr worked out at 7.6%. Further, in data set [3], the inhibition in vivo at 1 mg/kg/hr was -1.2%.

`CC(C)[C@H](NC(=O)[C@@H]1CCCN1C(=O)[C@@H](NC(=O)CN1CCN(CC(=O)O)C1=O)C(C)C)C(=O)c1nc2ccccc2o1`: the inhibition in vivo at 10 mg/kg in data set [4] is 68%. The inhibition in vivo at 3 mg/kg in data set [5] amounted to 22%. In data set [1], the inhibition in vivo at 10 mg/kg/hr came to 90%. Besides, in [2], the inhibition in vivo at 3 mg/kg/hr is 31%. For the same compound, the inhibition in vivo at 1 mg/kg/hr in data set [3] is 25%.

Take `CC(C)[C@H](NC(=O)[C@@H]1CCCN1C(=O)[C@@H](NC(=O)CN1CCC(=O)N(CC(=O)O)C1=O)C(C)C)C(=O)c1nc2ccccc2o1`: the inhibition in vivo at 10 mg/kg in data set [4] amounted to 34%. The inhibition in vivo at 3 mg/kg in data set [5] turned out to be 38%.

On to `CC(C)[C@H](NC(=O)[C@@H]1CCCN1C(=O)[C@@H](NC(=O)CN1CC(=O)N(CC(=O)O)CC1=O)C(C)C)C(=O)c1nc2ccccc2o1`, for which, in data set [4], the inhibition in vivo at 10 mg/kg was determined as 67%. For the same compound, the inhibition in vivo at 3 mg/kg in [5] turned out to be 20%. For the same compound, the inhibition in vivo at 10 mg/kg/hr in data set [1] turned out to be 90%. In data set [2], the inhibition in vivo at 3 mg/kg/hr amounted to 73%. Further, the inhibition in vivo at 1 mg/kg/hr in [3] was determined as 55%.

Take `CC(C)[C@H](NC(=O)[C@@H]1CCCN1C(=O)[C@@H](NC(=O)Cn1c(=O)ccn(CC(=O)O)c1=O)C(C)C)C(=O)c1nc2ccccc2o1`: in [6], the inhibition in vivo at 30 mg/kg stood at 94%. In addition, the inhibition in vivo at 10 mg/kg in data set [4] came out at 47%. Also, in [5], the inhibition in vivo at 3 mg/kg came out at 34%.

Take `COC(=O)C(=O)[C@@H](NC(=O)[C@@H]1CCCN1C(=O)[C@@H](NC(=O)CN1CCN(CC(=O)O)C(=O)C1=O)C(C)C)C(C)C`: the inhibition in vivo at 10 mg/kg/hr in data set [1] was 94%. In addition, the inhibition in vivo at 3 mg/kg/hr in data set [2] was 48%.

For `Cc1nn(CC(=O)N[C@H](C(=O)N2CCC[C@H]2C(=O)N[C@H](C(=O)c2nc3ccccc3o2)C(C)C)C(C)C)c(=O)n(CC(=O)O)c1=O`, in [4], the inhibition in vivo at 10 mg/kg was found to be 48%.

In the case of `CC(C)[C@H](NC(=O)CN1CCN(CC(=O)O)C1=O)C(=O)N1CCC[C@H]1C(=O)N[C@H](C(=O)C(F)(F)F)C(C)C`, the inhibition in vivo at 10 mg/kg/hr in data set [1] turned out to be 97%. Further, the inhibition in vivo at 3 mg/kg/hr in data set [2] was found to be 84%. For the same compound, the inhibition in vivo at 1 mg/kg/hr in [3] turned out to be 45%. Also, the median effective dose (ED50) came out at 1.2 mg/kg in data set [7] and 0.42 mg/kg/h in data set [8]. Besides, in data set [9], the solubility was > 1000 mg/mL. Also, the MED in data set [10] was 3 mg/kg/h. Further, the Activity result in [11] is given as “Non-toxic”. In data set [12], the inhibition entry is “Active”.

On to `CC(C)[C@H](NC(=O)[C@@H]1CCCN1C(=O)[C@@H](NC(=O)CN1C(=O)N(CC(=O)O)C(=O)C1(C)C)C(C)C)C(=O)c1nc2ccccc2o1`, for which the inhibition in vivo at 10 mg/kg in [4] was 42%. The inhibition in vivo at 3 mg/kg in data set [5] was 40%.

As for `CC(C)[C@H](NC(=O)[C@@H]1CCCN1C(=O)[C@@H](NC(=O)CN1C(=O)CN(CC(=O)O)C1=O)C(C)C)C(=O)c1nc2ccccc2o1`, the inhibition in vivo at 30 mg/kg in data set [6] is 81%. Further, the inhibition in vivo at 10 mg/kg in data set [4] was 72%. Besides, in [5], the inhibition in vivo at 3 mg/kg was 37%. In addition, the inhibition in vivo at 10 mg/kg/hr in data set [1] stood at 53%. In data set [2], the inhibition in vivo at 3 mg/kg/hr stood at 57%. The inhibition in vivo at 1 mg/kg/hr in data set [3] was determined as 39%.
